{
  "source": "paper PMC3620022",
  "about": "(Molecular cancer therapeutics, 2012)",
  "key": {"[1]": {"test_system": "MDA-MB-231 cells", "assay": "MDA-MB-231 cell proliferation assay", "format": "cell-based, human"}, "[2]": {"target": "T1, recombinant GAC (residues 128-603) (Mus musculus, UniProt D3Z7P3)", "T1 sequence (D3Z7P3 128-603 isoform D3Z7P3-2)": "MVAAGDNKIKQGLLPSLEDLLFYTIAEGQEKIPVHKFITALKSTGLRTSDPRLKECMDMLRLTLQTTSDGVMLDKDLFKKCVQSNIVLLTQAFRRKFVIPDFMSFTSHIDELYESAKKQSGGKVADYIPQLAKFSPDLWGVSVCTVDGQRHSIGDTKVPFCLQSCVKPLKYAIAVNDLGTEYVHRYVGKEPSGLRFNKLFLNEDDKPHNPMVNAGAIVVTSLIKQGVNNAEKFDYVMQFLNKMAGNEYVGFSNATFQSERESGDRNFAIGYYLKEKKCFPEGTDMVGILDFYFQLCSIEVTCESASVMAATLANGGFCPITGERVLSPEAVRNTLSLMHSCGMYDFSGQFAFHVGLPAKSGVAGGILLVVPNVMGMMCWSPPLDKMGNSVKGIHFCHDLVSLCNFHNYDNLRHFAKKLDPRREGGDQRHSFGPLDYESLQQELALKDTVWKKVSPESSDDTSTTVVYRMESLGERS", "assay": "Recombinant GAC two-step glutaminase assay", "format": "biochemical", "conditions": "for inhibition of phosphate-activated enzyme: GAC activated by inorganic phosphate before inhibitor"}, "[3]": {"target": "T2, full-length wild-type GAC (Δ72 GAC) (Mus musculus, UniProt D3Z7P3)", "T2 sequence (D3Z7P3 72-603 isoform D3Z7P3-2)": "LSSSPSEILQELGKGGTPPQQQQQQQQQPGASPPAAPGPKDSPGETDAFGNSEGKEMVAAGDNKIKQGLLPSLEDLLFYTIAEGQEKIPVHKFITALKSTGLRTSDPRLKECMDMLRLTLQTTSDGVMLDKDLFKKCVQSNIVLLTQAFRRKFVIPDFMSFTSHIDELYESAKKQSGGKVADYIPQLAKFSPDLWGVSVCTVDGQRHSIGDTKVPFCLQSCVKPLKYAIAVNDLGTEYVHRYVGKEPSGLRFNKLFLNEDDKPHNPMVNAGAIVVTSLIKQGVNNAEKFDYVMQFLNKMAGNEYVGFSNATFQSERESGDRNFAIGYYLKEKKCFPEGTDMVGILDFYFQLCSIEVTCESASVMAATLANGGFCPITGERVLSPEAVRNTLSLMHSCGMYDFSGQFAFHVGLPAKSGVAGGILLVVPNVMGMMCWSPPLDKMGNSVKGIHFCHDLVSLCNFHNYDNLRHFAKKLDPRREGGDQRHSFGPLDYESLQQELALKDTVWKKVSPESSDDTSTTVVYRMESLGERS", "assay": "Recombinant protein assay with full-length wild-type GAC", "format": "biochemical", "how_it_was_run": "(§1)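 Mouse GAC residues 72-603 in pET28a, wild type or site-directed mutant. Inhibitor in DMSO mixed with 50 nM enzyme and 21 mM glutamine in pH 8.6 Tris-acetate, then inorganic phosphate (136 mM) added; 10 min at 37°C; acid quench. Glutamate read by glutamate dehydrogenase/NAD coupling, A340 after 45 min room temperature against NAD-free blank; duplicates. IC50 from fixed-slope inhibitor curve fit.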"}, "[4]": {"target": "T3, R539L GAC mutant (Mus musculus, UniProt D3Z7P3, R539L)", "T3 sequence (D3Z7P3 72-603 isoform D3Z7P3-2 R539L)": "T2 sequence (D3Z7P3 72-603 isoform D3Z7P3-2) with R468L", "assay": "Recombinant protein assay with R539L GAC mutant", "format": "biochemical", "conditions": "concentrations up to 50 μM", "how_it_was_run": "as §1"}, "[5]": {"target": "T4, F532L GAC mutant (Mus musculus, UniProt D3Z7P3, F532L)", "T4 sequence (D3Z7P3 72-603 isoform D3Z7P3-2 F532L)": "T2 sequence (D3Z7P3 72-603 isoform D3Z7P3-2) with F461L", "assay": "Recombinant protein assay with F532L GAC mutant", "format": "biochemical", "conditions": "concentrations up to 50 μM", "how_it_was_run": "as §1"}},
  "note": "Residue numbers refer to the chain shown, from its start. Several values for one entry are separate records, joined by “and”; a condition that tells them apart may be missing. Equal entries are not always repeated.",
  "data": [
    {"smiles": "O=C(Cc1ccccc1)Nc1nnc(CCSCCc2nnc(NC(=O)Cc3ccccc3)s2)s1", "note": "[BPTES, reference compound]", "values": [
      {"measurement": "IC50", "setting": "[1]; MDA-MB-231 cell proliferation", "value": 3, "unit": "µM"},
      {"measurement": "inhibition of phosphate-activated enzyme", "setting": "[2]", "value": "able to do so"}
    ]},
    {"smiles": "CN(C)c1ccc(C2Nc3ccc4ccccc4c3C3=C2C(=O)CC(C)(C)C3)cc1Br", "note": "(centres unmarked) [compound 968, 5-(3-bromo-4-(dimethylamino)phenyl)-2,2-dimethyl-2,3,5,6-tetrahydrobenzo[a]phenanthridin-4(1H)-one]", "values": [
      {"measurement": "IC50", "setting": "[3]", "value": 19, "unit": "µM"},
      {"measurement": "IC50", "setting": "[1]; Homo sapiens, MDA-MB-231", "value": 4.2, "unit": "µM"},
      {"measurement": "inhibition of mutant", "setting": "[4]", "value": "detectable inhibition was not observed"},
      {"measurement": "inhibition of mutant", "setting": "[5]", "value": "detectable inhibition was not observed"},
      {"measurement": "inhibition at 10 µM", "setting": "[2]", "value": "21 ± 5", "unit": "%"},
      {"measurement": "inhibition at 25 µM", "setting": "[2]", "value": "94 ± 1", "unit": "%"},
      {"measurement": "inhibition at 50 µM", "setting": "[2]", "value": "95 ± 1", "unit": "%"},
      {"measurement": "inhibition of phosphate-activated enzyme", "setting": "[2]", "value": "unable to inhibit the phosphate-activated enzyme"},
      {"measurement": "IC50", "setting": "[2]; IC50, GAC 50 nM, glutamine 21 mM, phosphate 136 mM, 10 min, fixed slope inhibitor model, shorter GAC construct", "value": "9.3 µM and ~10 µM"}
    ]}
  ]
}
